Measured values of several laboratories.
Target: Tyrosine-protein kinase CSK (CSK, Homo sapiens, UniProt P41240)

SMILES	test	test system	setting	measurement	result
CNC(=O)c1ccc(Nc2ncc(C(F)(F)F)c(NCc3nccnc3N(C)S(C)(=O)=O)n2)cc1	cell-free assay, competition with immobilised ligand		0.1 µM	remaining binding	100%
Cc1ccc(Nc2nccc(N(C)c3ccc4c(C)n(C)nc4c3)n2)cc1S(N)(=O)=O	enzyme activity, inhibitor		0.3 µM	inhibition	-6%
C#Cc1cccc(Nc2ncnc3cc(OCCOC)c(OCCOC)cc23)c1	cell-free assay, inhibitor		0.5 µM	remaining signal	100%
COc1ccc2cc(OCC3(C(=O)O)CN(C(=O)c4ccc(F)cc4)C3)ccc2c1	cell-free assay, competition with immobilised ligand		1 µM	remaining binding	100%
COc1cc2ncnc(Nc3ccc(Oc4ccccc4)cc3C)c2cc1OC	enzyme activity, inhibitor		1 µM	inhibition	91%
COc1cc(Nc2cnc(C#N)c(O[C@H](C)CN(C)C)n2)ncc1-c1cnn(C)c1	enzyme activity, inhibitor, radiometric		1 µM	remaining activity	83%
CC(C)(C)c1nc(-c2cccc(NS(=O)(=O)c3c(F)cccc3F)c2F)c(-c2ccnc(N)n2)s1	enzyme activity, inhibitor, radiometric		1 µM	remaining activity	34%
CN(c1ncccc1CNc1nc(Nc2ccc3c(c2)CC(=O)N3)ncc1C(F)(F)F)S(C)(=O)=O	enzyme activity, inhibitor		1 µM	inhibition	29.1%
Cn1c(=O)n(-c2ccc(C(C)(C)C#N)cc2)c2c3cc(-c4cnc5ccccc5c4)ccc3ncc21	enzyme activity, inhibitor		10 µM	remaining activity	100%
CNc1cc(Oc2cc(C(=O)Nc3cc(N4CCN(C)CC4)cc(C(F)(F)F)c3)ccc2C)ncn1	target engagement in cells, inhibitor, chemoproteomics	Huh-7	1 µM	inhibition	-15%
O=C1NC(=O)c2cc(Nc3ccc(F)cc3)c(Nc3ccc(F)cc3)cc21	enzyme activity, inhibitor		0.5 µM	remaining activity	92%
CNC(=O)c1cc(Oc2ccc(NC(=O)Nc3ccc(Cl)c(C(F)(F)F)c3)cc2)ccn1	enzyme activity, inhibitor		0.3 µM	inhibition	-7%
FC(F)(F)Oc1cccc(-c2cnc3ccc(-c4ccncc4)nn23)c1	enzyme activity, inhibitor, radiometric		1 µM	activity vs control	97%
O=C(Nc1cnn(-c2csc(C(=O)NC3COC3)c2)c1)Nc1ccccc1Cl	enzyme activity, inhibitor		5 µM	remaining activity	99.2%
Cn1cc(Cl)c2c(Oc3c(F)cc(Nc4cc(Cl)nc(N)n4)cc3F)ccnc21	cell-free assay, competition with immobilised ligand		0.1 µM	remaining binding	100%
CCN(CC)CCNC(=O)c1c(C)[nH]c(/C=C2\C(=O)Nc3ccc(F)cc32)c1C	enzyme activity, inhibitor		0.3 µM	inhibition	-8%
Cc1cnc(NC2CCOCC2)nc1-n1cnc(C(=O)NC(CN)c2cc(F)cc(Cl)c2)c1 (stereo not drawn)	enzyme activity, inhibitor, radiometric		1 µM	remaining activity	110%

SMILES	test	test system	setting	measurement	result
Cc1c[nH]c2nccc(Oc3c(F)cc(Nc4cc(Cl)nc(N)n4)cc3F)c12	cell-free assay, competition with immobilised ligand		0.1 µM	remaining binding	87%
COc1cc(Cl)c(C(=O)N[C@@H](CN[C@H]2CC[C@@H](N)CC2)Cc2ccc(C#N)cc2)cc1-c1ccc(CN[C@H](C)c2ccc(C)cc2)o1	enzyme activity, inhibitor		1 µM	remaining activity	99%
CO[C@@H](C)c1c(Nc2ccc([C@H](N(C)C(=O)C3CCS(=O)(=O)CC3)C(F)(F)F)cc2)cnc2cc(Cl)nn12	cell-free assay, competition with immobilised ligand		1 µM	remaining binding	100%
Cc1cc(NC(=O)c2cccc3cc(-c4cccc5[nH]nc(N)c45)ccc23)ccc1F	enzyme activity, inhibitor		0.1 µM	activity vs control	97%
Nc1nc(NC2CCCCC2)sc1C(=O)c1ccccc1	enzyme activity, inhibitor		10 µM	remaining activity	95%
Oc1cccc(-c2nc(N3CCOCC3)c3oc4ncccc4c3n2)c1	enzyme activity, inhibitor		10 µM	remaining activity	101%
O=C1c2ccccc2-c2n[nH]c3cccc1c23	enzyme activity, inhibitor		0.5 µM	activity vs control	95.6%
O=C(Nc1cnn(-c2csc(C(=O)NC3COC3)c2)c1)Nc1c(F)cccc1Cl	enzyme activity, inhibitor		5 µM	remaining activity	97.5%
Cc1ccc(C(=O)Nc2ccc(CN3CCN(C)CC3)c(C(F)(F)F)c2)cc1C#Cc1cnc2cccnn12	enzyme activity, inhibitor		23.5 nM	remaining activity	15%
O=C(CSc1nc2nccnc2c(=O)n1CCc1ccccc1)Nc1nccs1	enzyme activity, inhibitor		10 µM	inhibition	6%
Cn1nc(C(=O)NCc2ccc(C(=O)O)cc2)cc1-c1ccc2[nH]ccc2c1	cell-free assay, competition with immobilised ligand		0.1 µM	remaining binding	94%
CN1CC(Oc2cnc(C#N)cc2-c2ccn3nc(NC(=O)C4CC4)cc3c2)C1	enzyme activity, inhibitor		1 µM	inhibition	-11%
CNC(=O)Nc1ccc2c(c1)[C@@]1(CC2)OC(=O)N(CC(=O)N(Cc2ccc(F)cc2)[C@@H](C)C(F)(F)F)C1=O	cell-free assay, competition with immobilised ligand		1 µM	remaining binding	100%
c1nc2c(Nc3ccc4c(c3)OCCO4)nc(Nc3ccc4c(c3)OCCO4)nc2[nH]1	enzyme activity, inhibitor		10 µM	activity vs control	18%
Cn1nc(C(F)(F)F)cc1-c1cnc(N2CCc3cc(S(=O)(=O)Nc4c(F)cc(Cl)cc4F)cc(N4CCCC4=O)c32)nc1	cell-free assay, competition with immobilised ligand		1 µM	remaining binding	93%
Oc1ccc(-c2nc(-c3ccncc3)c(-c3ccc(F)cc3)[nH]2)cc1	enzyme activity, inhibitor		0.5 µM	remaining activity	93.7%
